Results as given in ChEMBL document CHEMBL4513216, “Probing the Open Global Health Chemical Diversity Library for Multistage-Active Starting Points for Next-Generation Antimalarials” (ACS Infect Dis, 2020).

Assay: Toxicity liver stage against HepG2, at 10uM
Format: cell-based
Set-up: test concentration 10 uM, cell line HepG2-A16-CD81EGFP
Conditions: human, HepG2-A16-CD81EGFP cells; read-out: INHIBITION
Procedure, shortened: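 Uninfected HepG2-A16-CD81EGFP cells, 3 × 10^3 per well, 1536-well, plated on prespotted compound at 10 μM final, parasite-free screening media added to match infected plates; puromycin 10 μM positive, DMSO 0.5% negative; run in parallel with 48 h PbLuc assay at 37 °C, 5% CO2; viability by CellTiter-Glo luminescence, normalized to controls.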

Which cytotoxicity at 10 µM does the source give for `Cc1nsc(NC2CCOC3(CCCCC3)C2)n1` (stereo unspecified) here?
The cytotoxicity at 10 µM was 5%.

With `Cc1oc(C(=O)O)cc1S(=O)(=O)Nc1cccc(-c2nccs2)c1` as the molecule, how does the cytotoxicity at 10 µM read?
The cytotoxicity at 10 µM was -1.01%.

With `NC(=O)C1(CNCc2csc(-c3cccs3)n2)CCOCC1` as the molecule, how does the cytotoxicity at 10 µM read?
Its cytotoxicity at 10 µM is -19.3%.

For `CCC(CC)CNC(=O)N(C)C(C)c1ccccn1` (stereo unspecified), which cytotoxicity at 10 µM is on record?
The cytotoxicity at 10 µM was -6.2%.

With `N#CCCN(C(=O)CN1CCCC1C1CCCCC1)c1ccccc1` (stereo unspecified) as the molecule, how does the cytotoxicity at 10 µM read?
The cytotoxicity at 10 µM was -12.1%.

For `COc1ccccc1OCC(=O)NS(=O)(=O)c1cc(F)ccc1F`, which cytotoxicity at 10 µM is on record?
The cytotoxicity at 10 µM was -9.18%.

Which cytotoxicity at 10 µM does the source give for `COc1ccc(OCC(=O)NC(C)c2ccccc2)c(C(=O)O)c1` (stereo unspecified) here?
The cytotoxicity at 10 µM was 2.4%.

For `Cc1nc(CN2CCC(CNC(=O)Nc3ccccn3)CC2)oc1C`, which cytotoxicity at 10 µM is on record?
Its cytotoxicity at 10 µM is -3.5%.

With `CN(Cc1cccc(F)c1)C(=O)CN1CCCC1CCc1ccccc1` (stereo unspecified) as the molecule, how does the cytotoxicity at 10 µM read?
The cytotoxicity at 10 µM was -12%.

Which cytotoxicity at 10 µM does the source give for `O=C(NCCC1CCCO1)c1ccccc1N1CCOCC1` (stereo unspecified) here?
The cytotoxicity at 10 µM was -10.8%.

For `CC(NC(=O)c1nc(=O)[nH][nH]1)c1ccc(OCC2CC2)c(F)c1` (stereo unspecified), which cytotoxicity at 10 µM is on record?
Its cytotoxicity at 10 µM is -5.75%.

For `CC1CN(CC(=O)NC(=O)NCc2ccccc2)CCO1` (stereo unspecified), which cytotoxicity at 10 µM is on record?
The cytotoxicity at 10 µM was -7.07%.

For `CCN(C(=O)c1nc2c(s1)CCCN2C(C)=O)C(C)C`, which cytotoxicity at 10 µM is on record?
Its cytotoxicity at 10 µM is -0.802%.

For `CCOCC(=O)N1CC[C@H]2O[C@@H](C)C[C@H]2C1`, which cytotoxicity at 10 µM is on record?
Its cytotoxicity at 10 µM is -67.9%.

Which cytotoxicity at 10 µM does the source give for `Cc1nccc([C@H]2C[C@@H]3CCN(Cc4ccco4)C[C@H]3O2)n1` here?
The cytotoxicity at 10 µM was -1.03%.

For `O=C(c1ccnnc1)N1C[C@H](OCc2ccccn2)[C@H]2COC[C@H]21`, which cytotoxicity at 10 µM is on record?
Its cytotoxicity at 10 µM is -7.52%.

For `O=C(c1ccccn1)N1CCC2(CC1)COC(COc1cccnc1)C2` (stereo unspecified), which cytotoxicity at 10 µM is on record?
The cytotoxicity at 10 µM was -1.98%.

Which cytotoxicity at 10 µM does the source give for `CC(C)Cc1n[nH]c(C2CC(=O)N(CC(C)C)C2)n1` (stereo unspecified) here?
Its cytotoxicity at 10 µM is 3.49%.

For `CC(C)(C)c1ncc2c(n1)CN(C(=O)c1ccc(C#N)nc1)C2`, which cytotoxicity at 10 µM is on record?
Its cytotoxicity at 10 µM is -6.39%.

With `COc1ccc2c(c1)C(C(=O)NCCN1CCNC1=O)CC(=O)N2` (stereo unspecified) as the molecule, how does the cytotoxicity at 10 µM read?
The cytotoxicity at 10 µM was -1.13%.

Which cytotoxicity at 10 µM does the source give for `c1cc(-c2nc3c(c(NCCc4c[nH]cn4)n2)CCNCC3)ccn1` here?
Its cytotoxicity at 10 µM is -146%.

For `O=C(O)c1ccccc1C1CCN(C2Cc3ccccc3C2)C1` (stereo unspecified), which cytotoxicity at 10 µM is on record?
Its cytotoxicity at 10 µM is 12.7%.

With `CN(Cc1ccc2nsnc2c1)C(=O)Cn1ncc(N(C)C)cc1=O` as the molecule, how does the cytotoxicity at 10 µM read?
Its cytotoxicity at 10 µM is 3.67%.

Which cytotoxicity at 10 µM does the source give for `CC(C)C1CN(C(=O)c2csc(CN(C)C)n2)CCC(=O)N1CC1CC1` (stereo unspecified) here?
The cytotoxicity at 10 µM was -1.74%.

Which cytotoxicity at 10 µM does the source give for `OC[C@H]1CN(Cc2c(Cl)cncc2Cl)C[C@H]1CN1CCCCCC1` here?
Its cytotoxicity at 10 µM is -112%.

With `Nc1ccc(-c2ccc(F)cc2Cl)cn1` as the molecule, how does the cytotoxicity at 10 µM read?
Its cytotoxicity at 10 µM is -151%.

With `CN(C)S(=O)(=O)NCc1cccnc1Oc1ccccc1F` as the molecule, how does the cytotoxicity at 10 µM read?
The cytotoxicity at 10 µM was 1.81%.

For `COc1cccc2c1OCC(C(=O)N1CCN(C3CCSCC3)CC1)C2` (stereo unspecified), which cytotoxicity at 10 µM is on record?
The cytotoxicity at 10 µM was -1.62%.

With `CCc1nnc(CN(C)C[C@@H]2CCCN3CCCC[C@H]23)o1` as the molecule, how does the cytotoxicity at 10 µM read?
The cytotoxicity at 10 µM was 1.52%.

With `Cc1cc(C2CCC2)nc(N(C)Cc2ncccc2C)n1` as the molecule, how does the cytotoxicity at 10 µM read?
The cytotoxicity at 10 µM was -0.392%.

For `O=C(O)COc1ccc(Cl)cc1CN1CCC2(CCNCC2)CC1`, which cytotoxicity at 10 µM is on record?
Its cytotoxicity at 10 µM is 6.45%.

For `CN1C(=O)CC(C(=O)O)C12CCN(Cc1ccc(Cl)c(Cl)c1)CC2` (stereo unspecified), which cytotoxicity at 10 µM is on record?
The cytotoxicity at 10 µM was 2.12%.

For `NCCO[C@H]1C[C@@H](O)C12CCN(C(=O)CCOc1ccccc1)CC2`, which cytotoxicity at 10 µM is on record?
Its cytotoxicity at 10 µM is 3.12%.

Which cytotoxicity at 10 µM does the source give for `CN(C)C(=O)c1noc2c1CN(C(=O)CCC1CCCCN1C)CC2` (stereo unspecified) here?
Its cytotoxicity at 10 µM is -2.74%.

For `CC(C)c1nc2n(n1)CC(NCc1nc(-c3ccsc3)no1)CC2` (stereo unspecified), which cytotoxicity at 10 µM is on record?
Its cytotoxicity at 10 µM is -5.39%.

For `Cn1cc(NC(=O)N2CCC(NS(C)(=O)=O)CC2)ccc1=O`, which cytotoxicity at 10 µM is on record?
Its cytotoxicity at 10 µM is -7.05%.

For `Cc1nn(C)c(N(C)C)c1CNC1CCOc2c(F)cccc21` (stereo unspecified), which cytotoxicity at 10 µM is on record?
Its cytotoxicity at 10 µM is -13.9%.

Which cytotoxicity at 10 µM does the source give for `CS(=O)(=O)N1CCCCCC1C1CCN(c2ncccc2C#N)CC1` (stereo unspecified) here?
Its cytotoxicity at 10 µM is -3.2%.

For `Cn1cc(CNC2CCCN(Cc3noc(C4CC4)n3)C2)cn1` (stereo unspecified), which cytotoxicity at 10 µM is on record?
Its cytotoxicity at 10 µM is -9.52%.

For `COc1ccc2c(c1)CN(Cc1nc3c(cnn3C)c(=O)[nH]1)CC2`, which cytotoxicity at 10 µM is on record?
The cytotoxicity at 10 µM was -8.57%.

With `c1cnn(-c2ccc(CN3CCOC(Cn4cncn4)C3)cc2)c1` (stereo unspecified) as the molecule, how does the cytotoxicity at 10 µM read?
The cytotoxicity at 10 µM was -13.6%.

Which cytotoxicity at 10 µM does the source give for `c1ccc(-c2cnc(CN3CCCC3Cn3cncn3)o2)cc1` (stereo unspecified) here?
Its cytotoxicity at 10 µM is -5.82%.

For `Cc1cc(C(F)(F)F)n2nc(C3CCCN3C3CCSCC3)cc2n1` (stereo unspecified), which cytotoxicity at 10 µM is on record?
The cytotoxicity at 10 µM was 1.77%.

Which cytotoxicity at 10 µM does the source give for `COCCO[C@H]1CCN(c2ccc(C)nn2)[C@H]1Cc1cccnc1` here?
The cytotoxicity at 10 µM was 1.53%.

Which cytotoxicity at 10 µM does the source give for `COCC(=O)N1CCC2(CC1)CNc1ccc(F)cc12` here?
Its cytotoxicity at 10 µM is 12.2%.

For `CCO[C@@H]1CO[C@@]2(CCCN(Cc3scnc3C)C2)C1`, which cytotoxicity at 10 µM is on record?
Its cytotoxicity at 10 µM is -9.06%.

For `CCS(=O)(=O)N1CCOC2(CCCN(c3ccc(C)nn3)C2)C1` (stereo unspecified), which cytotoxicity at 10 µM is on record?
Its cytotoxicity at 10 µM is 0.253%.

For `CN1CCN(CC2CC2)C(=O)C12CCN(C(=O)c1ccnnc1)CC2`, which cytotoxicity at 10 µM is on record?
Its cytotoxicity at 10 µM is 8.49%.

Which cytotoxicity at 10 µM does the source give for `CCOCC1CN(c2ccncn2)Cc2cnn(CC)c21` (stereo unspecified) here?
Its cytotoxicity at 10 µM is 3.04%.

For `CN(C)C(=O)NCc1cc(=O)n2c(n1)CN(Cc1ccoc1)CCC2`, which cytotoxicity at 10 µM is on record?
The cytotoxicity at 10 µM was -99.3%.

With `c1ccc(CO[C@@H]2CC[C@H]3[C@H]2OCCN3Cc2ccsc2)nc1` as the molecule, how does the cytotoxicity at 10 µM read?
Its cytotoxicity at 10 µM is -4.69%.

With `Cc1oncc1C(=O)N1CCC2(CCN(Cc3cccnc3)C2=O)C1` (stereo unspecified) as the molecule, how does the cytotoxicity at 10 µM read?
Its cytotoxicity at 10 µM is -144%.

For `CC(=O)NCC(=O)N1Cc2nccn2CC(CN(C)C(C)C)C1` (stereo unspecified), which cytotoxicity at 10 µM is on record?
Its cytotoxicity at 10 µM is -75.7%.

Which cytotoxicity at 10 µM does the source give for `Cc1ccc(CN2Cc3c(C(=O)N(C)C)nn(C)c3C2)s1` here?
Its cytotoxicity at 10 µM is -12.6%.

For `Cn1cc(CN2CCn3cnc(COCC4CC4)c3C2)cn1`, which cytotoxicity at 10 µM is on record?
Its cytotoxicity at 10 µM is 3.71%.

With `CCc1cnc(N2C[C@@H]3C[C@H](C(=O)NC4CCC4)[C@H](C2)O3)nc1` as the molecule, how does the cytotoxicity at 10 µM read?
The cytotoxicity at 10 µM was 5.74%.
